Measurements from different studies.
Protocols differ between the studies behind these lines.
Target: Prostaglandin G/H synthase 1 (PTGS1, Ovis aries, UniProt P05979)
Observed: enzyme activity
Mode: inhibitor
One construct used (P05979 25-600): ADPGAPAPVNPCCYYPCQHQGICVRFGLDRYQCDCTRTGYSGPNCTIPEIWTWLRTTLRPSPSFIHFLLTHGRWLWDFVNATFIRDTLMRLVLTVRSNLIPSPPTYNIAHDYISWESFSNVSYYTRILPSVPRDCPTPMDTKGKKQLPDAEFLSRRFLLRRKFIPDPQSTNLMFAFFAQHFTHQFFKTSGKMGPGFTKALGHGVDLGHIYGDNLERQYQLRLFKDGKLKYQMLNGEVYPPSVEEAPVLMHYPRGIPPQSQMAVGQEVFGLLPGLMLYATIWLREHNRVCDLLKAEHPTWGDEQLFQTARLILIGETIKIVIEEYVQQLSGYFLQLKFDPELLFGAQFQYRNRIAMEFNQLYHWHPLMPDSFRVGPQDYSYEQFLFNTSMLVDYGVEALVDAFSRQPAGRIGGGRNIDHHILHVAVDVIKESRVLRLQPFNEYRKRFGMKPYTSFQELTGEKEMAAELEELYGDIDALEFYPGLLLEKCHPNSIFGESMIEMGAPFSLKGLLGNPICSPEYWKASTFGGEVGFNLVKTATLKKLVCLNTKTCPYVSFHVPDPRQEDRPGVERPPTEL

| Structure (SMILES) | technique | IC50 |
| --- | --- | --- |
| CSc1ccc(/C=C2\C=C(CC(=O)NS(=O)(=O)c3ccc(C(F)(F)F)cc3)c3cc(F)ccc32)cc1 | – | 3.9 µM |
| NS(=O)(=O)c1ccc(-c2ncc(Cl)cc2-c2nc3ccccc3s2)cc1 | absorbance | > 100 µM |
| Cc1ccc(Nc2c(-c3ccc(S(C)(=O)=O)cc3)nc3ccccn23)cc1 | fluorescence | 23.1 µM |
| CS(=O)(=O)c1ccc(-n2cc(/C=N/N=c3\[nH]c(-c4ccc(Br)cc4)cs3)c(-c3ccc(Br)cc3)n2)cc1 | – | 9.42 µM |
| C[C@@H]1O[C@@H](O[C@H]2[C@H](Oc3c(-c4ccc(O)cc4)oc4cc(O)cc(O)c4c3=O)O[C@H](CO[C@@H]3O[C@H](CO)[C@@H](O)[C@H](O)[C@H]3O)[C@@H](O)[C@@H]2O)[C@H](O)[C@H](O)[C@H]1O | absorbance | 21.8 µM |
| COc1ccc(F)c(-c2ccccc2OC)c1 | absorbance | 8.23 µM |
| CSc1ccc(/C=C2\C=C(CC(=O)NS(=O)(=O)c3ccc(Cl)s3)c3cc(F)ccc32)cc1 | – | 2 µM |
| CS(=O)(=O)c1ccc(-c2nc3ccccn3c2Nc2ccc(F)cc2)cc1 | fluorescence | 23.8 µM |
| CS(=O)(=O)c1ccc(-n2cc(C=N/N=c3\[nH]c(-c4ccc(Br)cc4)cs3)c(-c3ccc([N+](=O)[O-])cc3)n2)cc1 | – | 68.2 µM |
| Cc1cccc2nc(-c3ccc(S(C)(=O)=O)cc3)c(Nc3ccc(Cl)cc3)n12 | fluorescence | 27.1 µM |
| COc1ccccc1-c1ccc(F)c(OC(F)(F)F)c1 | absorbance | 10.8 µM |
| Cc1cccn2c(Nc3ccccc3)c(-c3ccc(S(C)(=O)=O)cc3)nc12 | fluorescence | 35.6 µM |
| NS(=O)(=O)c1ccc(-c2ncccc2-c2nc3ccccc3s2)cc1 | absorbance | > 100 µM |
| CC(C)Cc1ccc(-c2nn(-c3ccc(S(C)(=O)=O)cc3)cc2/C=N\N=C2/NC(=O)CS2)cc1 | – | 19.7 µM |
| CS(=O)(=O)c1ccc(-c2ncc(Cl)cc2-c2nc3ccccc3s2)cc1 | absorbance | > 100 µM |
| O=[N+]([O-])c1ccc(-c2ccccc2F)cc1 | absorbance | 10.1 µM |
| CS(=O)(=O)c1ccc(-n2cc(/C=N/N=c3\[nH]c(-c4ccc([N+](=O)[O-])cc4)cs3)c(-c3ccc([N+](=O)[O-])cc3)n2)cc1 | – | 38.5 µM |
| COc1ccccc1-c1ccc(F)c(C(F)(F)F)c1 | absorbance | 9.99 µM |
| Cc1cccn2c(Nc3ccc(F)cc3)c(-c3ccc(S(C)(=O)=O)cc3)nc12 | fluorescence | 31.5 µM |
| Cc1ccc(/C=C2\C=C(CC(=O)O)c3cc(F)ccc32)cc1 | – | 3.2 µM |
| COc1ccc(Nc2c(-c3ccc(S(C)(=O)=O)cc3)nc3ccccn23)cc1 | fluorescence | 16.5 µM |
| Fc1ccc(-c2ccccc2F)cc1OC(F)(F)F | absorbance | 11 µM |
| Cc1ccc(Nc2c(-c3ccc(S(C)(=O)=O)cc3)nc3cccc(C)n23)cc1 | fluorescence | 19.6 µM |
| CC(C)Cc1ccc(-c2nn(-c3ccc(S(C)(=O)=O)cc3)cc2/C=N/N=c2\[nH]c(-c3ccc(Br)cc3)cs2)cc1 | – | 27.5 µM |
